We go through 22 compounds from ChEMBL document CHEMBL4364254 (J Med Chem, 2019).

Structures are written as SMILES. Some results are limits rather than exact numbers.

The nature of data set [1]: Cmax in C57BL6 mouse plasma at 0.3 mg/kg, po measured at 1 hr post dose by LC-MS/MS analysis. In kind it is ADME, organism-based. On the set-up: dose 0.3 mg/kg, route oral. In outline: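 Female C57BL6 mice, 8 weeks old, received a single oral dose of 0.3 mg/kg in 1% NMP/0.3% Tween 80 in 0.5% Na-CMC. […] Maximum observed concentrations are reported; plasma clearance and half-life come from PK analysis.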

Data set [2] can be described thus: Half life in Sprague-Dawley rat plasma at 1 mg/kg, po by LC-MS/MS analysis. It is filed as ADME, organism-based.
The next data set concerns the target Cannabinoid receptor 1 (Homo sapiens, UniProt P21554). The data set is described as follows: Displacement of [3H]CP55940 from human CB1 receptor expressed in HEK293 cell membranes. In a few lines: (§1)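 Competition binding against [3H]CP55940 in membranes from HEK cells overexpressing human CB1 or CB2. Ki values are derived from displacement, and the same membrane format is used for both receptors. Values are averages of three to six independent measurements.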

For another data set, the target named is Cannabinoid receptor 2 (Homo sapiens, UniProt P34972). The experiment in a line: Displacement of [3H]CP55940 from human CB2 receptor expressed in HEK293 cell membranes. In a few lines:
as §1

The species entered for another data set is Homo sapiens. The experiment in a line: Selectivity ratio of Ki for displacement of [3H]CP55940 from human CB2 receptor expressed in HEK293 cell membranes to Ki for displacement of [3H]CP55940 from human CB1 receptor expressed in HEK293 cell membranes. In outline:
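Competitive displacement of [3H]CP55940 from membranes of HEK cells overexpressing human CB1 or human CB2. A Ki was determined at each receptor, and selectivity was expressed as Ki(CB2)/Ki(CB1). Ki values are means of three to six independent measurements.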

Chain of Cannabinoid receptor 2 (P34972 whole entry): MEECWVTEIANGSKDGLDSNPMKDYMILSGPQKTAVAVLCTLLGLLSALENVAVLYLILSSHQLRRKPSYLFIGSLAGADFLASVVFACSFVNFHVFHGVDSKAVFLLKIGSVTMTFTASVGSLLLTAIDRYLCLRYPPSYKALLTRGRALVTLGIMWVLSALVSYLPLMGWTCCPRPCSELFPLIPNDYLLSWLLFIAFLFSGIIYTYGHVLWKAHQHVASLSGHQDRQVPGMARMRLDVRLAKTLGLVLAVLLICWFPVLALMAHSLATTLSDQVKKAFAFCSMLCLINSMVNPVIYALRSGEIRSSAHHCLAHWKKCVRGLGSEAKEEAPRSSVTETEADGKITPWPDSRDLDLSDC
Chain of Cannabinoid receptor 1 (P21554 whole entry): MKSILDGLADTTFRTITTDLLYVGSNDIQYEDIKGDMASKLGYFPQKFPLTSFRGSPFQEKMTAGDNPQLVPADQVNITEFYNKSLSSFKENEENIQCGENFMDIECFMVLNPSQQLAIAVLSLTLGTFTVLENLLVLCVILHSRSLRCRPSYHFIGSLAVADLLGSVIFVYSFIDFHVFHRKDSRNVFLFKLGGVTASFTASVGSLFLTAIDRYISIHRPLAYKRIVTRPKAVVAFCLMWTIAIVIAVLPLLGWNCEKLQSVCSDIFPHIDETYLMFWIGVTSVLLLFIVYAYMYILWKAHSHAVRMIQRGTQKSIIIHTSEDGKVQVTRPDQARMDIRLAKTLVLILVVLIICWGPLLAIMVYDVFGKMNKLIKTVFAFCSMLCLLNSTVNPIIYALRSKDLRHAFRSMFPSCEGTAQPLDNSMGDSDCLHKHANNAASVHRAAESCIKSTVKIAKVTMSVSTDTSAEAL

Consider `O=C(Nc1ccc(F)cc1F)NC1CCN(c2ncnc3c2nc(-c2ccccc2Cl)n3-c2ccc(Cl)cc2)CC1`, for which the Cmax in data set [1] stood at 1230 ng/mL. In data set [2], the half-life was 12 h.

`O=C(NCC1CCCCC1)NC1CCN(c2ncnc3c2nc(-c2ccccc2Cl)n3-c2ccc(C(F)(F)F)nc2)CC1` came in with a Ki at Cannabinoid receptor 1 of 730 nM.

For `CC1(NC(=O)Nc2ccc(F)cc2F)CCN(c2ncnc3c2nc(-c2ccccc2Cl)n3-c2ccc(Cl)cc2)CC1`, the Ki at Cannabinoid receptor 1 was 6 nM; at Cannabinoid receptor 2, above 10000 nM.

For `CC1(NC(=O)NC2CCN(c3ncnc4c3nc(-c3ccccc3Cl)n4-c3ccc(Cl)cc3)CC2)CCC(F)(F)CC1`, the Ki on Cannabinoid receptor 1 worked out at 5 nM; at Cannabinoid receptor 2 it was 7500 nM.

Compound `O=C(NCC1CCCC1)NC1CCN(c2ncnc3c2nc(-c2ccccc2Cl)n3-c2ccc(Cl)cc2)CC1` returned an inhibitory constant (Ki) on Cannabinoid receptor 2 of 3200 nM.

Consider `O=C(NCC1CCC(F)(F)CC1)NC1CCN(c2ncnc3c2nc(-c2ccccc2Cl)n3-c2ccc(Cl)cc2)CC1`, for which the Ki is 26 nM at Cannabinoid receptor 1 and above 10000 nM at Cannabinoid receptor 2.

`O=C(NC1CCCCC1)NC1CCN(c2ncnc3c2nc(-c2ccccc2Cl)n3-c2ccc(Cl)cc2)CC1`: the Ki is 1.4 nM on Cannabinoid receptor 1 and 4600 nM at Cannabinoid receptor 2.

`CCCN(CC(F)(F)F)C(=O)NC1CCN(c2ncnc3c2nc(-c2ccccc2Cl)n3-c2ccc(Cl)cc2)CC1`: the Ki at Cannabinoid receptor 1 was 1.1 nM; on Cannabinoid receptor 2, 2800 nM. In the data set filed under Homo sapiens, the Ratio Ki was determined as 2500.

The compound `CC(C)CN(C)C(=O)NC1CCN(c2ncnc3c2nc(-c2ccccc2Cl)n3-c2ccc(Cl)cc2)CC1` showed a Ki at Cannabinoid receptor 2 of 600 nM.

As to `O=C(NCC1CCCCC1)NC1CCN(c2ncnc3c2nc(-c2ccccc2Cl)n3-c2ccc(Cl)cc2)CC1`, the Ki at Cannabinoid receptor 1 came out at 0.9 nM; at Cannabinoid receptor 2, 7600 nM.

In turn, `O=C(NCc1ccccc1F)NC1CCN(c2ncnc3c2nc(-c2ccccc2Cl)n3-c2ccc(Cl)cc2)CC1` registered a Ki at Cannabinoid receptor 2 of 220 nM.

Turning to `CC1(NC(=O)NC2CCCCC2)CCN(c2ncnc3c2nc(-c2ccccc2Cl)n3-c2ccc(Cl)cc2)CC1`, the Ki at Cannabinoid receptor 1 is 13 nM; at Cannabinoid receptor 2, above 10000 nM.

On to `CC1(NC(=O)NC2CCC(F)(F)CC2)CCN(c2ncnc3c2nc(-c2ccccc2Cl)n3-c2ccc(Cl)cc2)CC1`, for which the Ki was 17 nM on Cannabinoid receptor 1 and above 10000 nM on Cannabinoid receptor 2.

Regarding `CC1(NC(=O)Nc2ccc(OC(F)F)nc2)CCN(c2ncnc3c2nc(-c2ccccc2Cl)n3-c2ccc(Cl)cc2)CC1`, the Ki was 81 nM on Cannabinoid receptor 1 and above 10000 nM on Cannabinoid receptor 2.

`O=C(NC1CCCC1)NC1CCN(c2ncnc3c2nc(-c2ccccc2Cl)n3-c2ccc(Cl)cc2)CC1` registered an inhibition constant (Ki) on Cannabinoid receptor 2 above 10000 nM.

For the compound `O=C(NC1CCN(c2ncnc3c2nc(-c2ccccc2Cl)n3-c2ccc(Cl)cc2)CC1)N1CCCCC1`, the figures for the Ki at Cannabinoid receptor 1 and on Cannabinoid receptor 2 were 1.2 nM and 400 nM, respectively. Moreover, the Ratio Ki in the data set filed under Homo sapiens is 330.

For the compound `CC1(NC(=O)Nc2ccccc2F)CCN(c2ncnc3c2nc(-c2ccccc2Cl)n3-c2ccc(Cl)cc2)CC1`, the values for the Ki at Cannabinoid receptor 1 and on Cannabinoid receptor 2 were 4 nM and above 10000 nM, respectively.

Regarding `CC1(NS(=O)(=O)NC2CCCCC2)CCN(c2ncnc3c2nc(-c2ccccc2Cl)n3-c2ccc(Cl)cc2)CC1`, the Ki on Cannabinoid receptor 1 was determined as 9 nM; at Cannabinoid receptor 2, 740 nM. In the data set listed under Homo sapiens, the Ratio Ki was determined as 82.

As for `CC1(NC(=O)NCc2ccccc2F)CCN(c2ncnc3c2nc(-c2ccccc2Cl)n3-c2ccc(Cl)cc2)CC1`, the inhibition constant Ki is 15 nM at Cannabinoid receptor 1 and 1100 nM at Cannabinoid receptor 2. Moreover, the Ratio Ki in the data set listed under Homo sapiens turned out to be 73.

With `O=C(NC1CCN(c2ncnc3c2nc(-c2ccccc2Cl)n3-c2ccc(Cl)cc2)CC1)NC1(C(F)(F)F)CCCC1`, the Ki on Cannabinoid receptor 1 is 6.3 nM; on Cannabinoid receptor 2 it was above 10000 nM.

`COCCN(C)C(=O)NC1CCN(c2ncnc3c2nc(-c2ccccc2Cl)n3-c2ccc(Cl)cc2)CC1`: the inhibition constant Ki on Cannabinoid receptor 2 was found to be 2300 nM.

As for `CCCN(C)C(=O)NC1CCN(c2ncnc3c2nc(-c2ccccc2Cl)n3-c2ccc(Cl)cc2)CC1`, the affinity on Cannabinoid receptor 2, expressed as Ki, was 630 nM.
